For nine compounds, Natriuretic activity, Diuretic activity and Kaliuretic activity results are on record in ChEMBL document CHEMBL1129580, “Endogenous natriuretic factors. 5. Synthesis and biological activity of a natriuretic metabolite of diltiazem and its derivatives” (1996).

The subject of experiment [1] is Rattus norvegicus. Description: Natriuretic effect was evaluated in the conscious female rat by natriuretic assay involving metabolic caging at dose 20 mg/kg. In kind it is functional. The essentials:
(§1)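 Rats housed singly in metabolic cages 1-2 days beforehand and acclimated to oral gavage with 3 mL/kg tap water; food and water withdrawn 2 h pre-test. Oral saline volume load, 25 mL/kg, then compound by gavage as 1% CMC suspension (1 mL/kg); 1% CMC vehicle control. Six rats per group. 5 h urine collected; volume, Na+, K+ measured. Outliers >2 SD removed; ANOVA, Scheffe F test.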

Experiment [2] deals with Rattus norvegicus. Nature of the experiment: Diuretic effect was evaluated in the conscious female rat by natriuretic assay involving metabolic caging at dose 20 mg/kg. In kind it is functional, Urine. The essentials:
as §1

The subject of experiment [3] is Rattus norvegicus. Nature of the experiment: Kaliuretic effect was evaluated in the conscious female rat by natriuretic assay involving metabolic caging at dose 10 mg/kg. In kind it is functional. The essentials: as §1
The subject of experiment [4] is Rattus norvegicus. Nature of the experiment: Kaliuretic effect was evaluated in the conscious female rat by natriuretic assay involving metabolic caging at dose 20 mg/kg. It is filed as functional. The essentials:
as §1

For experiment [5], the system named is Rattus norvegicus. Nature of the experiment: Natriuretic effect was evaluated in the conscious female rat by natriuretic assay involving metabolic caging at dose 10 mg/kg. In kind it is functional. Put shortly:
as §1

The test system of experiment [6] is Rattus norvegicus. Nature of the experiment: Diuretic effect was evaluated in the conscious female rat by natriuretic assay involving metabolic caging at dose 10 mg/kg. It is filed as functional, Urine. Put shortly: as §1
For experiment [7], the system named is Rattus norvegicus. Nature of the experiment: Natriuretic effect was evaluated in the conscious female rat by natriuretic assay involving metabolic caging at dose 50 mg/kg. It is filed as functional. The essentials:
as §1

Experiment [8] has as its system Rattus norvegicus. Nature of the experiment: Diuretic effect was evaluated in the conscious female rat by natriuretic assay involving metabolic caging at dose 50 mg/kg. In kind it is functional, Urine. The essentials: as §1
In experiment [9] the test system is Rattus norvegicus. Nature of the experiment: Kaliuretic effect was evaluated in the conscious female rat by natriuretic assay involving metabolic caging at dose 50 mg/kg. It is filed as functional. The essentials:
as §1

In experiment [10] the test system is Rattus norvegicus. Description: Kaliuretic effect was evaluated in the conscious female rat by natriuretic assay involving metabolic caging at dose 30 mg/kg. It is filed as functional. The essentials:
as §1

The test system of experiment [11] is Rattus norvegicus. Nature of the experiment: Diuretic effect was evaluated in the conscious female rat by natriuretic assay involving metabolic caging at dose 30 mg/kg. It is filed as functional, Urine. Put shortly:
as §1

Experiment [12] has as its system Rattus norvegicus. Nature of the experiment: Natriuretic effect was evaluated in the conscious female rat by natriuretic assay involving metabolic caging at dose 30 mg/kg. In kind it is functional. Put shortly: as §1
Experiment [13] has as its system Rattus norvegicus. Nature of the experiment: Diuretic effect was evaluated in the conscious female rat by natriuretic assay involving metabolic caging at dose 5 mg/kg. In kind it is functional, Urine. The essentials:
as §1

Experiment [14] relates to Rattus norvegicus. Description: Kaliuretic effect was evaluated in the conscious female rat by natriuretic assay involving metabolic caging at dose 5 mg/kg. In kind it is functional. The essentials: as §1
Experiment [15] has as its system Rattus norvegicus. Description: Natriuretic effect was evaluated in the conscious female rat by natriuretic assay involving metabolic caging at dose 5 mg/kg. In kind it is functional. The essentials:
as §1

The structures appear in SMILES notation.

In the case of `COc1ccc([C@@H]2Sc3ccccc3N(CCO)C(=O)[C@@H]2OC(C)=O)cc1`, the Natriuretic activity in [1] was <1.35 µM/g; in experiment [5] it was <1.25 µM/g. Moreover, the results for the Diuretic activity in experiment [2] and in experiment [6] were 1.28 mL/g and 1.3 mL/g, respectively. The Kaliuretic activity in experiment [3] is 0.7 µM/g; in [4], <0.67 µM/g.
With `COc1ccc([C@@H]2Sc3ccccc3N(CCOC(C)=O)C(=O)[C@@H]2OC(C)=O)cc1`, the Natriuretic activity in experiment [7] is <1.55 µM/g; in experiment [5] it was <1.35 µM/g. Also, the Diuretic activity in experiment [8] and in [6] was 1.3 mL/g throughout. Also, the Kaliuretic activity in [3] was <0.95 µM/g; in experiment [9] it was <0.7 µM/g.
With `COc1ccc([C@@H]2Sc3ccccc3N(CCO)C[C@@H]2O)cc1`, the Natriuretic activity in experiment [7] is <1.65 µM/g; in experiment [12], <1.6 µM/g; in experiment [5], <2 µM/g. The Kaliuretic activity is <0.9 µM/g in [10], <1 µM/g in experiment [3] and 0.97 µM/g in experiment [9]. Also, the Diuretic activity in experiment [11] came out at 1.75 mL/g; in experiment [8], 1.6 mL/g; in experiment [6], 1.7 mL/g.
As for `CCOC(=O)CN1C(=O)[C@H](O)[C@H](c2ccc(OC)cc2)Sc2ccccc21`, the Natriuretic activity in experiment [7] was <1.25 µM/g; in experiment [12], <1.6 µM/g; in experiment [5], <2 µM/g. The Kaliuretic activity in experiment [10] was <0.75 µM/g; in experiment [3], <1.1 µM/g; in experiment [9] it was 1 µM/g. In addition, the Diuretic activity in [11] worked out at 1.5 mL/g; in experiment [8], 1.3 mL/g; in [6], 1.7 mL/g.
Regarding `COc1ccc([C@@H]2Sc3ccccc3N(CCN(C)C)C(=O)[C@@H]2OC(C)=O)cc1` [DILTIAZEM], the Natriuretic activity was <1.6 µM/g in experiment [1] and <1.4 µM/g in experiment [5]. Besides, the Diuretic activity in experiment [2] stood at 1.8 mL/g; in experiment [6] it was 1.6 mL/g. In addition, the Kaliuretic activity in [3] was <0.8 µM/g; in experiment [4], 0.7 µM/g.
As to `NS(=O)(=O)c1cc(C(=O)O)c(NCc2ccco2)cc1Cl` [FUROSEMIDE], the Natriuretic activity was <1.1 µM/g in experiment [1] and <2.5 µM/g in experiment [12]. Also, the figures for the Diuretic activity in [2] and in experiment [11] were 1.3 mL/g and 2.6 mL/g, respectively. Further, the results for the Kaliuretic activity in experiment [10] and in experiment [4] were <1.6 µM/g and <1.1 µM/g, respectively.
In the case of `COc1ccc([C@@H]2Sc3ccccc3N(CC(=O)O)C(=O)[C@@H]2O)cc1`, the Natriuretic activity in experiment [7] was <1.95 µM/g; in [1] it was <1.6 µM/g; in experiment [12], <2.1 µM/g; in experiment [5], <2 µM/g. For the same compound, the Diuretic activity in experiment [2] is 1.7 mL/g; in experiment [11] it was 2.1 mL/g; in [8] it was 1.85 mL/g; in experiment [6] it was 2 mL/g. Further, the Kaliuretic activity amounted to 1.07 µM/g in experiment [10], 1.1 µM/g in experiment [3], 1.15 µM/g in experiment [4] and 1.23 µM/g in experiment [9].
Consider `COc1ccc([C@@H]2Sc3ccccc3N(CCO)C(=O)[C@@H]2O)cc1`, for which the Natriuretic activity in experiment [7] was <0.9 µM/g; in experiment [1], <1.9 µM/g; in experiment [15] it was <1.6 µM/g; in experiment [5] it was <2.5 µM/g. For the same compound, the Diuretic activity in experiment [2] was 1.8 mL/g; in experiment [13], 1.7 mL/g; in [8], 1.6 mL/g; in experiment [6], 2.1 mL/g. For the same compound, the Kaliuretic activity in [14] was 1 µM/g; in experiment [3] it was 1.1 µM/g; in experiment [4], <1.05 µM/g; in experiment [9], <0.8 µM/g.
On to `COc1ccc([C@@H]2Sc3ccccc3N(CC(=O)O)C(=O)[C@@H]2OC(C)=O)cc1`, for which the Natriuretic activity was 1.7 µM/g in experiment [7], <1.55 µM/g in experiment [1], <2.1 µM/g in [12] and <2 µM/g in experiment [5]. In addition, the Diuretic activity was 1.75 mL/g in [2], 2.25 mL/g in [11], 2.1 mL/g in experiment [8] and 1.92 mL/g in [6]. In addition, the Kaliuretic activity is 1.2 µM/g in experiment [10], <0.9 µM/g in [3], <1.08 µM/g in [4] and 1.25 µM/g in experiment [9].
